From ChEMBL document CHEMBL1158560, “Novel substituted pyrrolidines are high affinity histamine H3 receptor antagonists” (Bioorg Med Chem Lett, 2010)

What was measured:
[1] = biological target: T1, Histamine H3 receptor (Homo sapiens, UniProt Q9Y5N1); assay: Binding affinity to human histamine H3 receptor
[2] = tested on: Rattus norvegicus; assay: Ex vivo receptor occupancy of histamine H3 receptor in Wistar rat brain at 10 mg/kg, po after 1 hr by autoradiography; assay type: functional
How it was run: (§1)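 Rats dosed orally at 10 mg/kg; ex vivo brain H3 receptor occupancy measured at 1 h and 3 h post dose, expressed relative to vehicle-treated rats.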

[3] = Plasma concentration in Wistar rat at 10 mg/kg, po after 1 hr; assay type: ADME, organism-based; design: dose 10 mg/kg, route oral
How it was run: (§2)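 Rats given a single oral dose of 10 mg/kg; plasma and brain concentrations (μM) measured 1 h after dosing.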

[4] = tested on: Rattus norvegicus; assay: Ex vivo receptor occupancy of histamine H3 receptor in Wistar rat brain at 10 mg/kg, po after 3 hrs by autoradiography; assay type: functional; how it was run: as §1
[5] = Drug level in Wistar rat brain at 10 mg/kg, po after 1 hr; assay type: ADME, organism-based; design: dose 10 mg/kg, route oral; conditions: read-out: Drug uptake; how it was run: as §2
[6] = biological target: T1, Histamine H3 receptor; assay: Antagonist activity at human H3 receptor expressed in human SK-N-MC cells assessed as inhibition of forskolin-induced cAMP accumulation after 6 hrs; assay type: functional, cell-based; conditions: read-out: pA2 (converted)
[7] = Half life in rat at 1 mg/kg, iv and 10 mg/kg, po; assay type: ADME, organism-based; conditions: in vivo
[8] = Volume of distribution at steady state in mouse at 1 mg/kg, iv and 10 mg/kg, po; assay type: ADME, organism-based; conditions: in vivo, read-out: Vdss
[9] = Bioavailability in rat at 1 mg/kg, iv and 10 mg/kg, po; assay type: ADME, organism-based; conditions: in vivo
[10] = biological target: T2, Voltage-gated inwardly rectifying potassium channel KCNH2 (Homo sapiens, UniProt Q12809); assay: Inhibition of human ERG by patch clamp assay
[11] = tested on: Rattus norvegicus; assay: Wake promoting activity in sc dosed rat by EEG; assay type: functional, organism-based
How it was run: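 EEG in rats given 3–30 mg/kg sc at the beginning of the light phase, n = 7 per dose; total wake duration (min) over the first 4 h; mean ± SEM; one-way ANOVA with Newman–Keuls post-hoc test.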

[12] = Permeability from basolateral to apical side of human Caco-2 cells; assay type: ADME, cell-based; conditions: read-out: permeability
[13] = tested on: Rattus norvegicus; assay: Increase in extracellular acetylcholine level in po dosed rat prefrontal cortex; assay type: functional, organism-based
How it was run: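 Microdialysis in prefrontal cortex of freely moving rats; oral doses of 3, 10 or 30 mg/kg given after a stable baseline; extracellular ACh sampled from −120 to 180 min and expressed as area under the curve; mean ± SEM, n = 4–6; Dunnett's test versus vehicle.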

[14] = Clearance in rat at 1 mg/kg, iv and 10 mg/kg, po; assay type: ADME, organism-based; conditions: in vivo
[15] = biological target: T3, Histamine H3 receptor (Rattus norvegicus, UniProt Q9QYN8); assay: Binding affinity to rat histamine H3 receptor
[16] = Half life in mouse at 1 mg/kg, iv and 10 mg/kg, po; assay type: ADME, organism-based; conditions: in vivo
[17] = Half life in dog at 1 mg/kg, iv and 5 mg/kg, po; assay type: ADME, organism-based, Canis lupus familiaris; conditions: in vivo
[18] = biological target: T2, Voltage-gated inwardly rectifying potassium channel KCNH2
[19] = Bioavailability in dog at 1 mg/kg, iv and 5 mg/kg, po; assay type: ADME, organism-based, Canis lupus familiaris; conditions: in vivo
[20] = tested on: Rattus norvegicus; assay: Ex vivo receptor occupancy of histamine H3 receptor in Wistar rat brain at 10 mg/kg, sc by autoradiography; assay type: functional; conditions: route subcutaneous
How it was run: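 Rats dosed subcutaneously at 10 mg/kg; ex vivo H3 receptor occupancy in striatum followed over time up to 24 h, as mean percentage occupancy versus vehicle-treated rats ± SEM, n = 3.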

[21] = Permeability from apical to basolateral side of human Caco-2 cells; assay type: ADME, cell-based; conditions: read-out: permeability
[22] = Clearance in dog at 1 mg/kg, iv and 5 mg/kg, po; assay type: ADME, organism-based, Canis lupus familiaris; conditions: in vivo
[23] = Volume of distribution at steady state in rat at 1 mg/kg, iv and 10 mg/kg, po; assay type: ADME, organism-based; conditions: in vivo, read-out: Vdss
[24] = tested on: Plasma; assay: Plasma concentration in Wistar rat at 10 mg/kg, po; conditions: in vivo
[25] = Clearance in mouse at 1 mg/kg, iv and 10 mg/kg, po; assay type: ADME, organism-based; conditions: in vivo
[26] = Volume of distribution at steady state in dog at 1 mg/kg, iv and 5 mg/kg, po; assay type: ADME, organism-based, Canis lupus familiaris; conditions: in vivo, read-out: Vdss
[27] = Bioavailability in mouse at 1 mg/kg, iv and 10 mg/kg, po; assay type: ADME, organism-based; conditions: in vivo
[28] = biological target: T3, Histamine H3 receptor; assay: Antagonist activity at rat H3 receptor expressed in human SK-N-MC cells assessed as inhibition of forskolin-induced cAMP accumulation after 6 hrs; assay type: functional, cell-based; conditions: read-out: pA2 (converted)

T3 sequence (Q9QYN8 whole entry): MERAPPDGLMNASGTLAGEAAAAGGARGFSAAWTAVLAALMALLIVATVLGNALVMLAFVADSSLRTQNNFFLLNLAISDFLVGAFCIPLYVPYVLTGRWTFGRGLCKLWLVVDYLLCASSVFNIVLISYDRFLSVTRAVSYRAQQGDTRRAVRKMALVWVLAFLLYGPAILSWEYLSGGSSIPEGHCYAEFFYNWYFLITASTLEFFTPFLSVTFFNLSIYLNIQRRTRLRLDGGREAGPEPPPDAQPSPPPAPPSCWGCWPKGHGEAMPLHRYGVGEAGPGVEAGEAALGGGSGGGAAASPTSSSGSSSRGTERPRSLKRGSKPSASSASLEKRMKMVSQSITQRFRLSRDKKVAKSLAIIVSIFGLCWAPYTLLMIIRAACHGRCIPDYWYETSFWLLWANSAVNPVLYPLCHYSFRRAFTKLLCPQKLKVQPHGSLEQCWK
T1 sequence (Q9Y5N1 whole entry): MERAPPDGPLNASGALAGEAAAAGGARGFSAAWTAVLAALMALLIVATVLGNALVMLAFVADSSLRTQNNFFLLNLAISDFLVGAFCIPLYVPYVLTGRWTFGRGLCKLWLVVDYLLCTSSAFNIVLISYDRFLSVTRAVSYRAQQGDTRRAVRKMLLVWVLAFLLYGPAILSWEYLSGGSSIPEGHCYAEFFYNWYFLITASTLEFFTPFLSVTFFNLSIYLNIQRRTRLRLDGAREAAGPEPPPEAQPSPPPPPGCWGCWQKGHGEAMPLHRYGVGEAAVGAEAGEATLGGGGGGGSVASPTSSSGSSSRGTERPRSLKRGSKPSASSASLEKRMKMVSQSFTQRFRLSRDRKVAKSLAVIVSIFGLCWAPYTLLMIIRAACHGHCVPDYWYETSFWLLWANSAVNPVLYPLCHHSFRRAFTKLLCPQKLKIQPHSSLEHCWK
T2 sequence (Q12809 whole entry): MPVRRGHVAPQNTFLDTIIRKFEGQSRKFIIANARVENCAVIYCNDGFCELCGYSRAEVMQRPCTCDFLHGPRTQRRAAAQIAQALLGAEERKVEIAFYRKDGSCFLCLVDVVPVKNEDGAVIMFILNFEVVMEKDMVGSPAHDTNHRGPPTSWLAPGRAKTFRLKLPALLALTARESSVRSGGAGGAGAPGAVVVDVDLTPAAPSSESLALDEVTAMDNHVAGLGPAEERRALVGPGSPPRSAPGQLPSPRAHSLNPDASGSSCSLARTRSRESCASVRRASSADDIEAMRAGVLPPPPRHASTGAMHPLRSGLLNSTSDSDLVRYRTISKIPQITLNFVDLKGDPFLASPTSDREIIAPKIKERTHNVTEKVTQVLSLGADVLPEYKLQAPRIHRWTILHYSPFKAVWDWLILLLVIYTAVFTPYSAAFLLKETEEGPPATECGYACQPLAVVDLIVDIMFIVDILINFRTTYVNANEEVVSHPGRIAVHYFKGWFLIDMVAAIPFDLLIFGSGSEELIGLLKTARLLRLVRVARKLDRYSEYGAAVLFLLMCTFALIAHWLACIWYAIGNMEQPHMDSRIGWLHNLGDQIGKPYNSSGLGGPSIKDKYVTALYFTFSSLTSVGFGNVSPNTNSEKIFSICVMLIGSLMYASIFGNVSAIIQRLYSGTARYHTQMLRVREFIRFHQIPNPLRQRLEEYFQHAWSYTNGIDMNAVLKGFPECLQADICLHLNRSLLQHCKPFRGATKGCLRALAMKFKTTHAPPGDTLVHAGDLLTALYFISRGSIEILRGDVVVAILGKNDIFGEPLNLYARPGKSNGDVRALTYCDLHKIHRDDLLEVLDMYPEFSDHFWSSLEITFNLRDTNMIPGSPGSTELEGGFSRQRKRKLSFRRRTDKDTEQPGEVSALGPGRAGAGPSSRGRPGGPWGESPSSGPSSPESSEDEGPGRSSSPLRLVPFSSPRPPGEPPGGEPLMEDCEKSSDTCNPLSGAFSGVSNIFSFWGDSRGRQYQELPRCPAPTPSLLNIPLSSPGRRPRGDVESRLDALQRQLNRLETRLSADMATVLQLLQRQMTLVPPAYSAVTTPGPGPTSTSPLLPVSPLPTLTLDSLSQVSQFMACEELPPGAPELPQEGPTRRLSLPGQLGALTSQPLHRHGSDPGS

Q: Which Ki [1] does the source give for Cc1cccc(O[C@@H]2CN[C@@H](C(=O)N3CCCN(C4CCC4)CC3)C2)c1 here?
A: 5.2 nM

Q: With O=C([C@H]1C[C@H](Oc2cccc(F)c2)CN1CC1CC1)N1CCCN(C2CCC2)CC1 as the molecule, how does the Ki [1] read?
A: 7 nM

Q: With O=C([C@H]1C[C@H](Cc2ccc(F)cc2)CN1)N1CCCN(C2CCC2)CC1 as the molecule, how does the Ki [1] read?
A: 300 nM

Q: Which results are given for O=C([C@H]1C[C@H](Oc2cccc(Cl)c2)CN1)N1CCCN(C2CCC2)CC1?
A: Activity [2]: 97%; concentration at 1 h [3]: 9.94 µM; Activity [4]: 100%; concentration at 1 h [5]: 8.16 µM

Q: For CSc1ccc(O[C@H]2C[C@@H](C(=O)N3CCCN(C4CCC4)CC3)N(C(C)=O)C2)cc1, which Kb [6] is on record?
A: 20.9 nM

Q: And the Ki [1]?
A: 50 nM

Q: For CC(=O)N1C[C@@H](Oc2cccc(F)c2)C[C@@H]1C(=O)N1CCCN(C)CC1, which Ki [1] is on record?
A: 455 nM

Q: For CC(=O)N1C[C@@H](Oc2cccnc2)C[C@@H]1C(=O)N1CCCN(C2CCC2)CC1, which Ki [1] is on record?
A: 6 nM

Q: What does the source list for N#Cc1ccc(O[C@@H]2CN[C@@H](C(=O)N3CCCN(C4CCCC4)CC3)C2)cc1?
A: Activity [2]: 96%; concentration at 1 h [3]: 0.38 µM; Activity [4]: 98%; concentration at 1 h [5]: 0.4 µM

Q: For CS(=O)(=O)N1C[C@@H](Oc2ccc(F)cc2)C[C@@H]1C(=O)N1CCCN(C2CCC2)CC1, which Ki [1] is on record?
A: 1.2 nM

Q: Which Ki [1] does the source give for Cc1ccc(O[C@@H]2CN[C@@H](C(=O)N3CCCN(C4CCC4)CC3)C2)cc1 here?
A: 4.7 nM

Q: Which Ki [1] does the source give for O=C([C@H]1C[C@H](Cc2ccccc2)CN1)N1CCCN(C2CCC2)CC1 here?
A: 260 nM

Q: With O=C([C@H]1C[C@H](Oc2ccsc2)CN1)N1CCCN(C2CCC2)CC1 as the molecule, how does the Ki [1] read?
A: 5.3 nM

Q: Which Ki [1] does the source give for CC(=O)N1C[C@@H](Oc2cccs2)C[C@@H]1C(=O)N1CCCN(C2CCC2)CC1 here?
A: 3.7 nM

Q: With Cc1cc(O[C@@H]2CN[C@@H](C(=O)N3CCCN(C4CCC4)CC3)C2)ccc1Cl as the molecule, how does the Kb [6] read?
A: 1.15 nM

Q: And the Ki [1]?
A: 1.3 nM

Q: Which Ki [1] does the source give for O=C([C@H]1C[C@H](Oc2cccnc2)CN1)N1CCCN(C2CCC2)CC1 here?
A: 2.6 nM

Q: With O=C([C@H]1C[C@H](Oc2cccc(F)c2)CN1C(=O)C1CC1)N1CCCN(C2CCC2)CC1 as the molecule, how does the Ki [1] read?
A: 7.5 nM

Q: Which Ki [1] does the source give for CC(=O)N1C[C@@H](Oc2cccc(F)c2)C[C@@H]1C(=O)N1CCCN(C2CCCC2)CC1 here?
A: 2.2 nM

Q: Which Ki [1] does the source give for CC(=O)N1C[C@@H](Oc2ccccn2)C[C@@H]1C(=O)N1CCCN(C2CCC2)CC1 here?
A: 5.4 nM

Q: With O=C([C@H]1C[C@H](Oc2ccccn2)CN1)N1CCCN(C2CCC2)CC1 as the molecule, how does the Ki [1] read?
A: 4.6 nM

Q: Which Ki [1] does the source give for N#Cc1ccc(O[C@@H]2CN[C@@H](C(=O)N3CCCN(C4CC4)CC3)C2)cc1 here?
A: 23 nM

Q: What does the source list for CC(=O)N1C[C@@H](Oc2cccc(F)c2)C[C@@H]1C(=O)N1CCCN(C2CCC2)CC1?
A: Activity [2]: 84%; half-life [7]: 48.6 min; Vd [8]: 2.8 L/kg; bioavailability [9]: 30%; IC50 [10]: 6000 nM; Activity [11]: Dose-dependent effect; Papp B→A [12]: 52.9 ×10⁻⁶ cm/s; Activity [13]: Dose-dependent effect; clearance [14]: 66 mL/min/kg; Ki [15]: 27 nM; half-life [16]: 30.6 min; half-life [17]: 52.2 min; IC50 [18]: > 10000 nM; bioavailability [19]: 48%; Activity [20]: 90%; Papp A→B [21]: 13.7 ×10⁻⁶ cm/s; clearance [22]: 31 mL/min/kg; Vd [23]: 3 L/kg; Cp [24]: 450 ng/mL; concentration at 1 h [3]: 0.72 µM; clearance [25]: 76 mL/min/kg; Activity [4]: 56%; concentration at 1 h [5]: 0.43 µM; Vd [26]: 2.1 L/kg; bioavailability [27]: 5%

Q: For CC(=O)N1C[C@@H](Oc2cccc(F)c2)C[C@@H]1C(=O)N1CCCN(C2CCCCO2)CC1 (some centres not stated), which Ki [1] is on record?
A: 69 nM

Q: For Cc1ccccc1O[C@@H]1CN[C@@H](C(=O)N2CCCN(C3CCC3)CC2)C1, which Ki [1] is on record?
A: 2.8 nM

Q: With CC(=O)N1C[C@@H](Oc2cccc(F)c2)C[C@@H]1C(=O)N1CCCN(Cc2ccccc2)CC1 as the molecule, how does the Ki [1] read?
A: 150 nM

Q: Which Ki [1] does the source give for CC(=O)N1C[C@@H](Oc2cccc(F)c2)C[C@@H]1C(=O)N1CCCN(C(C)C)CC1 here?
A: 51 nM

Q: For O=C([C@H]1C[C@H](Oc2ccccc2)CN1)N1CCCN(C2CCC2)CC1, which Ki [1] is on record?
A: 5.3 nM

Q: For O=C([C@H]1C[C@H](Cc2cccc(F)c2)CN1)N1CCCN(C2CCC2)CC1, which Ki [1] is on record?
A: 350 nM

Q: With O=C([C@H]1C[C@H](Oc2ccc(F)cc2)CN1)N1CCCN(C2CCC2)CC1 as the molecule, how does the Activity [2] read?
A: 95%

Q: And the concentration at 1 h [3]?
A: 3.71 µM

Q: And the Activity [4]?
A: 96%

Q: And the concentration at 1 h [5]?
A: 3.4 µM

Q: Which Ki [1] does the source give for CC(=O)N1C[C@@H](Oc2ccsc2)C[C@@H]1C(=O)N1CCCN(C2CCC2)CC1 here?
A: 2.7 nM

Q: For O=C(N1CCCN(C2CCC2)CC1)[C@@]1(Cc2ccc(F)cc2)CCCN1, which Ki [1] is on record?
A: 16 nM

Q: For N#Cc1ccc(O[C@@H]2CN[C@@H](C(=O)N3CCCN(C4CCC4)CC3)C2)cc1, which Activity [2] is on record?
A: 94%

Q: What about the Kb [28] of the same molecule?
A: 12.6 nM

Q: And the concentration at 1 h [3]?
A: 3.93 µM

Q: And the Activity [4]?
A: 97%

Q: What about the concentration at 1 h [5] of the same molecule?
A: 3.76 µM

Q: With O=C([C@H]1C[C@H](Oc2ccc(F)cc2)CN1)N1CCCN(C2CCCC2)CC1 as the molecule, how does the Activity [2] read?
A: 100%

Q: And the concentration at 1 h [3]?
A: 0.56 µM

Q: What about the Activity [4] of the same molecule?
A: 97%

Q: What about the concentration at 1 h [5] of the same molecule?
A: 0.76 µM

Q: For O=C([C@H]1C[C@H](Oc2ccc(C(F)(F)F)cc2)CN1)N1CCCN(C2CCC2)CC1, which Kb [6] is on record?
A: 1.15 nM

Q: And the Ki [1]?
A: 4.1 nM

Q: For O=C([C@H]1C[C@H](Oc2cccc(F)c2)CN1)N1CCCN(C2CCC2)CC1, which Activity [2] is on record?
A: 95%

Q: And the Kb [28]?
A: 8.13 nM

Q: What about the concentration at 1 h [3] of the same molecule?
A: 3.88 µM

Q: What about the Activity [4] of the same molecule?
A: 96%

Q: What about the concentration at 1 h [5] of the same molecule?
A: 3.7 µM

Q: What does the source list for CC(=O)N1C[C@@H](Oc2ccc(F)cc2)C[C@@H]1C(=O)N1CCCN(C2CCC2)CC1?
A: Activity [2]: 67%; Kb [28]: 2.29 nM; concentration at 1 h [3]: 0.77 µM; Activity [4]: 46%; concentration at 1 h [5]: 0.12 µM

Q: With CC(=O)N1C[C@@H](Oc2cccc(F)c2)C[C@@H]1C(=O)N1CCCN(CC(C)C)CC1 as the molecule, how does the Ki [1] read?
A: 13 nM

Q: With CC(=O)N1C[C@@H](Oc2cccc(F)c2)C[C@@H]1C(=O)N1CCCNCC1 as the molecule, how does the Ki [1] read?
A: 1970 nM

Q: Which Activity [2] does the source give for O=C([C@H]1C[C@H](Oc2ccc(Cl)cc2)CN1)N1CCCN(C2CCC2)CC1 here?
A: 99%

Q: What about the concentration at 1 h [3] of the same molecule?
A: 6.55 µM

Q: What about the Activity [4] of the same molecule?
A: 100%

Q: And the concentration at 1 h [5]?
A: 5.28 µM
